Test results reported in ChEMBL document CHEMBL2331329, “Synthesis and biological evaluation of 2-(alkoxycarbonyl)-3-anilinobenzo[b]thiophenes and thieno[2,3-b]pyridines as new potent anticancer agents” (J Med Chem, 2013).
Activity calls are given as the source filed them. The rule behind the calls is not given here.

Tests used:
HeLa [1] = assay: Induction of apoptosis in human HeLa cells assessed as ROS production at 10 to 100 nM after 24 to 48 hrs by H2-DCFDA staining-based flow cytometry relative to control; assay type: functional, cell-based
Method in brief: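 HeLa cells treated 24 or 48 h, then stained with H2-DCFDA or hydroethidine. ROS read by flow cytometry against untreated control. Mean ± SEM of three independent experiments.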

Jurkat [2] = assay: Ratio of Combretastatin A-4 IC50 to compound IC50 for human Jurkat cells; assay type: functional
PBL = assay: Cytotoxicity against human PHA-stimulated PBL cells after 72 hrs by MTT assay; assay type: cell-based
Method in brief: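 Peripheral blood lymphocytes from healthy donors isolated on a Lymphoprep gradient and rested overnight in RPMI-1640 with 10% FBS. Nonadherent cells at 5 × 10^5 cells/mL, with 2.5 μg/mL PHA for proliferating cultures or without it for resting ones. Compound exposure 72 h, viability by MTT. Mean ± SEM of three experiments.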

MCF7 [3] = assay: Cytotoxicity against human MCF7 cells after 72 hrs by MTT assay; assay type: functional, cell-based; conditions: MCF7, 72 h
HeLa [4] = assay: Ratio of Combretastatin A-4 IC50 to compound IC50 for human HeLa cells; assay type: functional
HeLa [5] = assay: Induction of apoptosis in human HeLa cells assessed as Mcl-1 phosphorylation at 10 to 100 nM after 24 hrs by Western Blot analysis; assay type: functional, cell-based
Method in brief: (§1)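 HeLa cells exposed to 10 or 100 nM for 24 or 48 h, washed in ice-cold PBS, lysed on ice 30 min, spun at 15000g at 4 °C. 20 μg protein run on 7.5–15% SDS–PAGE, blotted to PVDF, blocked overnight at 4 °C. Primary antibodies 2 h at room temperature, peroxidase secondary 60 min, ECL detection, β-actin reprobe as loading control.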

HeLa [6] = assay: Cell cycle arrest in human HeLa cells assessed as reduction in phosphorylated cdc2 Tyr15 level at 10 to 100 nM after 24 to 48 hrs by Western Blot analysis; assay type: functional, cell-based; method in brief: as §1
[7] = Selectivity ratio of IC50 for human Jurkat cells to IC50 for human PHA-stimulated PBL cells; assay type: ADME, cell-based; conditions: Jurkat cells and PHA-stimulated PBL cells, read-out: Ratio IC50
A549 = assay: Cytotoxicity against human A549 cells after 72 hrs by MTT assay; assay type: functional, cell-based; conditions: A549, 72 h
HeLa [8] = assay: Cell cycle arrest in human HeLa cells assessed as accumulation at G2/M phase at >20 nM after 24 hrs by propidium iodide staining-based flow cytometry; assay type: functional
Method in brief: (§2)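 Jurkat, HT-29 and HeLa cells in exponential growth (5 × 10^5 cells) treated 24 h at a range of concentrations. Fixed in ice-cold 70% ethanol, lysed with buffer containing RNase A and 0.1% Triton X-100, stained with propidium iodide. DNA content read by flow cytometry and the percentage of cells per cycle phase derived from DNA histograms.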

[9] = Antitumor activity against mouse BNL 1ME A.7R.1 cells xenografted in Balb/c mouse assessed as reduction in tumor growth at 5 mg/kg, ip QD for 7 days; assay type: functional; parameters: scale not given: the % may be the effect or the level left; conditions: route intraperitoneal
Method in brief: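 Male Balb/c mice, 8 weeks old, given 10^7 syngeneic BNL 1ME A.7R.1 hepatoma cells subcutaneously in the dorsal region in 200 μL PBS. Randomised to groups of five. Dosed intraperitoneally once daily for 7 days at 5 mg/kg in 0.9% NaCl with 5% PEG 400 and 0.5% Tween 80, against vehicle and CA-4P. Tumours measured daily by caliper, V = AB2/2; body weight recorded. Mean ± SEM.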

Jurkat [10] = assay: Cell cycle arrest in human Jurkat cells assessed as accumulation at G2/M phase after 24 hrs by propidium iodide staining-based flow cytometry; assay type: functional; method in brief: as §2
HT-29 [11] = assay: Cell cycle arrest in human HT-29 cells assessed as accumulation at G2/M phase after 24 hrs by propidium iodide staining-based flow cytometry; assay type: functional; method in brief: as §2
LoVo = assay: Resistance index, ratio of IC50 for human LoVo/DX cells to IC50 for human LoVo cells; assay type: functional
Method in brief: (§3)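 MTT viability test: 8 × 10^3 cells per well settled 18 h at 37 °C, 5% CO2, then given fresh medium with compound (from 10 mM DMSO stocks, final DMSO ≤0.25%) for 72 h. […] CEMVbl-100 is a vinblastine-selected P-gp line; LoVoDoxo is grown in Ham's F12 with 0.1 μg/mL doxorubicin. Resistance index = resistant IC50/parental IC50.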

[12] = Selectivity ratio of IC50 for human CEM cells to IC50 for human PHA-stimulated PBL cells; assay type: ADME, cell-based; conditions: CEM cells and PHA-stimulated PBL cells, read-out: Ratio IC50
HeLa [13] = assay: Induction of apoptosis in human HeLa cells assessed as reduction of Xiap expression at 10 nM after 24 hrs by Western Blot analysis; assay type: functional, cell-based; method in brief: as §1
HeLa [14] = assay: Cell cycle arrest in human HeLa cells assessed as accumulation at G2/M phase after 24 hrs by propidium iodide staining-based flow cytometry; assay type: functional; method in brief: as §2
Bos taurus = organism: Bos taurus; assay: Displacement of [3H]colchicine from bovine brain tubulin at 1 uM after 20 mins by turbidimetric analysis
HeLa [15] = assay: Induction of apoptosis in human HeLa cells assessed as mitochondrial membrane depolarization after 24 to 48 hrs by JC-1 staining; assay type: functional, cell-based
Method in brief: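 HeLa cells treated 24 or 48 h, then stained with the potentiometric dye JC-1. Proportion of cells with depolarised mitochondria read by flow cytometry. Mean ± SEM of three independent experiments.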

CCRF-CEM = assay: Cytotoxicity against human CEM cells after 72 hrs by MTT assay; assay type: functional, cell-based; method in brief: as §3
HeLa [16] = assay: Induction of apoptosis in human HeLa cells assessed as caspase-9 cleavage at 10 to 100 nM after 24 to 48 hrs by Western Blot analysis; assay type: functional, cell-based; method in brief: as §1
HeLa [17] = assay: Cell cycle arrest in human HeLa cells assessed as increase in activated cdc25 level at 10 to 100 nM after 24 to 48 hrs by Western Blot analysis; assay type: functional, cell-based; method in brief: as §1
HT-29 [18] = assay: Cell cycle arrest in human HT-29 cells assessed as accumulation at G2/M phase at >20 nM after 24 hrs by propidium iodide staining-based flow cytometry; assay type: functional; method in brief: as §2
MCF7 [19] = assay: Ratio of Combretastatin A-4 IC50 to compound IC50 for human MCF7 cells; assay type: functional
HT-29 [20] = assay: Cytotoxicity against human HT-29 cells after 72 hrs by MTT assay; assay type: functional, cell-based; conditions: HT-29, 72 h
HeLa [21] = assay: Induction of apoptosis in human HeLa cells assessed as caspase-3 cleavage at 10 to 100 nM after 24 to 48 hrs by Western Blot analysis; assay type: functional, cell-based; method in brief: as §1
HeLa [22] = assay: Induction of apoptosis in human HeLa cells assessed as decrease in unphosphorylated Mcl-1 at 10 to 100 nM after 24 hrs by Western Blot analysis; assay type: functional, cell-based; method in brief: as §1
Jurkat [23] = assay: Cell cycle arrest in human Jurkat cells assessed as accumulation at G2/M phase at 20 nM after 24 hrs by propidium iodide staining-based flow cytometry; assay type: functional; method in brief: as §2
[24] = Cytotoxicity against human LoVo/DX cells after 72 hrs by MTT assay; assay type: functional, cell-based; method in brief: as §3
HeLa [25] = assay: Cell cycle arrest in human HeLa cells assessed as accumulation at G2/M phase at 20 nM after 24 hrs by propidium iodide staining-based flow cytometry; assay type: functional; method in brief: as §2
HeLa [26] = assay: Cytotoxicity against human HeLa cells after 72 hrs by MTT assay; assay type: functional, cell-based

COC(=O)c1sc2cc(OC)ccc2c1Nc1cc(OC)c(OC)c(OC)c1
Activity (HeLa [1]): Active
Ratio IC50 (Jurkat [2]): 2
IC50 (PBL): > 10000 nM
IC50 (MCF7 [3]): 0.7 nM
Ratio IC50 (HeLa [4]): 2
Activity (HeLa [5]): Active
Activity (HeLa [6]): Active
selectivity ratio [7]: 2000
IC50 (A549): 8.5 nM
Activity (HeLa [8]): >80%
Activity [9]: 68.5%
Activity (Jurkat [10]): Dose-dependent effect
Activity (HT-29 [11]): Dose-dependent effect
Ratio IC50 (LoVo): 1.3
selectivity ratio [12]: 2000
Activity (HeLa [13]): Active
Activity (HeLa [14]): Dose-dependent effect
inhibition (Bos taurus): 85%
Activity (HeLa [15]): Dose-dependent effect
IC50 (CCRF-CEM): 3.2 nM
Activity (HeLa [16]): Active
Activity (HeLa [17]): Active
Activity (HT-29 [18]): >80%
Ratio IC50 (MCF7 [19]): 2
IC50 (HT-29 [20]): 0.9 nM
Activity (HeLa [21]): Active
Activity (HeLa [22]): Active
Activity (Jurkat [23]): Active
IC50 [24]: 0.4 nM
Activity (HeLa [25]): Active
IC50 (HeLa [26]): 0.28 nM
